Assays:
[1] = biological target: T1, Multidrug resistance-associated protein 1 (Homo sapiens, UniProt P33527); experiment: Reversal of ABCC1-mediated multidrug resistance in human H69AR cells assessed as resistance factor by measuring [GI50(resistant cell line without or with compound)/ GI50(sensitive cell line)] at 10 uM incubated for 72 hrs by MTT assay (reference value: 8.2); type: cell-based
[2] = biological target: T2, ATP-dependent translocase ABCB1 (Homo sapiens, UniProt P08183); experiment: (§1) Reversal of ABCB1 (unknown origin)-mediated multidrug resistance in MDCK2 cells co-expressing MDR1 (unknown origin) assessed as resistance factor by measuring [GI50(resistant cell line without or with compound)/ GI50(sensitive cell line)] at 5 uM incubated for 72 hrs by MTT assay (reference value: 17); type: cell-based
Summary of the method: (§2)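 MDR reversal assay with daunorubicin at 10 nM–10 µM, alone or with test compound at 0.5, 1, 5 or 10 µM. Resistant cells were ABCB1-overexpressing A2780/ADR or MDCK II MDR1, with sensitive A2780 or MDCK II cells as comparators. Resistance factor = resistant GI50 / sensitive GI50. EC50 was derived from resistance factors versus modulator concentration. Values are from ≥3 experiments in duplicate ± SEM.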

[3] = biological target: T2, ATP-dependent translocase ABCB1; experiment: Inhibition of ABCB1 in human A2780/ADR cells preincubated for 30 mins followed by calcein AM addition and measured at 60 secs time interval by fluorescence assay; type: cell-based
[4] = biological target: T2, ATP-dependent translocase ABCB1; experiment: as §1, with “at 10” for “at 5”; type: cell-based; summary of the method: as §2
[5] = biological target: T2, ATP-dependent translocase ABCB1; experiment: Reversal of ABCB1-mediated multidrug resistance in human A2780/ADR cells assessed as resistance factor by measuring [GI50(resistant cell line without or with compound)/ GI50(sensitive cell line)] at 5 uM incubated for 72 hrs by MTT assay (reference value: 49); type: cell-based; summary of the method: as §2
[6] = biological target: T3, Broad substrate specificity ATP-binding cassette transporter ABCG2 (Homo sapiens, UniProt Q9UNQ0); experiment: as §1, with “of ABCG2” for “of ABCB1”, “co-expressing BCRP” for “co-expressing MDR1”, “at 1” for “at 5”, “value: 27)” for “value: 17)”; type: cell-based
T3 sequence (Q9UNQ0 whole entry): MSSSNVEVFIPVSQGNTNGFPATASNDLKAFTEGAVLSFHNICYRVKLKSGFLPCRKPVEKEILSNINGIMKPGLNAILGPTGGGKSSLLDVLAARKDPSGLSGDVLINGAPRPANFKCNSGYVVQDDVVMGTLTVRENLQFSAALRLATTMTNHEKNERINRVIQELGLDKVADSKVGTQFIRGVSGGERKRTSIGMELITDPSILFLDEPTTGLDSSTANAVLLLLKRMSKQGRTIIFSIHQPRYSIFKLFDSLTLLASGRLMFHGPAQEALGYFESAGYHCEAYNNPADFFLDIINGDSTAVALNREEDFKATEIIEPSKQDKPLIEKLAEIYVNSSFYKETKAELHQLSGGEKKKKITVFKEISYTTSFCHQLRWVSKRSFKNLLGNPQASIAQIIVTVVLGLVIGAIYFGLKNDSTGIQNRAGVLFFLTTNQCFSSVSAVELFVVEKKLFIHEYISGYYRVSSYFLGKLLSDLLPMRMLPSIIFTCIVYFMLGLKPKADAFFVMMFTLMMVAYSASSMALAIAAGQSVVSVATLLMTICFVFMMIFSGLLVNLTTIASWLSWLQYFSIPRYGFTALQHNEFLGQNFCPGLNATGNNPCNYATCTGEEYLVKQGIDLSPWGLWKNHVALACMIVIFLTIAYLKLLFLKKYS

[7] = biological target: T3, Broad substrate specificity ATP-binding cassette transporter ABCG2; experiment: Inhibition of ABCG2 (unknown origin) expressed in MDCK2 cells co-expressing BCRP (unknown origin) assessed as effect on pheophorbide A accumulation pre-incubated for 20 mins followed by pheophorbide A addition and measured after 120 mins by flow cytometric analysis; type: cell-based
Summary of the method: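 Pheophorbide A accumulation assay in ABCG2-transfected MDCK II BCRP cells. Ko143 at 10 µM set 100% and no compound set 0%. Screening was at 10 µM; compounds reaching >20% (+SEM) got IC50 curves constrained to the Ko143 maximum at 10 µM. Values are reported as mean ± SEM.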

[8] = biological target: T3, Broad substrate specificity ATP-binding cassette transporter ABCG2; experiment: Reversal of ABCG2-mediated multidrug resistance in human MCF-7/MX cells assessed as resistance factor by measuring [GI50(resistant cell line without or with compound)/ GI50(sensitive cell line)] at 5 uM incubated for 72 hrs by MTT assay (reference value: 789); type: cell-based
[9] = Growth inhibition of human MCF7/MX cells incubated for 72 hrs by MTT assay
Summary of the method: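 MTT-based cytotoxicity assay giving GI50 of the compound alone in each listed parental, selected or transfected cell line.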

[10] = biological target: T1, Multidrug resistance-associated protein 1; experiment: as §1, with “of ABCC1” for “of ABCB1”, “co-expressing MRP1” for “co-expressing MDR1”, “at 0.5” for “at 5”, “value: 7)” for “value: 17)”; type: cell-based
[11] = biological target: T2, ATP-dependent translocase ABCB1; experiment: Competitive inhibition of ABCB1-mediated calcein-AM transport in human A2780/ADR cells at 0.056 to 0.316 uM by Lineweaver-Burk plot analysis; type: cell-based
Summary of the method: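 Kinetic study of calcein AM transport by Lineweaver-Burk analysis. ABCC1 was studied in H69AR cells with calcein AM at 0.25, 0.3, 0.45, 0.6 and 0.8 µM and inhibitor at 0.316, 0.562, 1.00 and 1.78 µM plus a zero control. ABCB1 was studied in A2780/ADR cells with calcein AM at 0.2–0.8 µM and inhibitor at 0.056, 0.100, 0.178 and 0.316 µM plus a zero control.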

ABCB1 (P-gp) [12] = biological target: ABCB1 (P-gp) (Homo sapiens, UniProt P08183); experiment: Inhibition of ABCB1 in human A2780/ADR cells at 10 uM preincubated for 30 mins followed by calcein AM addition and measured at 60 secs time interval by fluorescence assay relative to cyclosporine A; type: cell-based; settings: probe calcein AM
[13] = biological target: T3, Broad substrate specificity ATP-binding cassette transporter ABCG2; experiment: Non-competitive inhibition of ABCG2 (unknown origin)-mediated pheophorbide A transport in MDCK2 cells co-expressing BCRP (unknown origin) at 0.178 to 1 uM by Lineweaver-Burk plot analysis; type: cell-based
Summary of the method: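 Lineweaver-Burk kinetics of ABCG2-mediated pheophorbide A transport in transfected MDCK II BCRP cells. Pheophorbide A was used at 0.5, 0.6, 0.8, 1.0 and 1.5 µM. Inhibitor was used at 0.178, 0.316, 0.562 and 1.00 µM, with a zero-inhibitor control.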

ABCB1 (P-gp) [14] = experiment: Therapeutic index, ratio of GI50 for human A2780/ADR cells to IC50 for ABCB1 in human A2780/ADR cells; type: toxicity, cell-based; settings: read-out: TI
Summary of the method: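 Therapeutic ratio = GI50 from the MTT cytotoxicity assay / IC50 from the inhibition assay in the same cell line. The cell lines were H69AR (calcein AM, ABCC1), A2780/ADR (calcein AM, ABCB1) and MDCK II BCRP (pheophorbide A, ABCG2).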

[15] = biological target: T2, ATP-dependent translocase ABCB1; experiment: Reversal of ABCB1-mediated multidrug resistance in human A2780/ADR cells assessed as resistance factor by measuring [GI50(resistant cell line without or with compound)/ GI50(sensitive cell line)] at 0.5 uM incubated for 72 hrs by MTT assay (reference value: 49); type: cell-based; summary of the method: as §2

T2 sequence (P08183 whole entry): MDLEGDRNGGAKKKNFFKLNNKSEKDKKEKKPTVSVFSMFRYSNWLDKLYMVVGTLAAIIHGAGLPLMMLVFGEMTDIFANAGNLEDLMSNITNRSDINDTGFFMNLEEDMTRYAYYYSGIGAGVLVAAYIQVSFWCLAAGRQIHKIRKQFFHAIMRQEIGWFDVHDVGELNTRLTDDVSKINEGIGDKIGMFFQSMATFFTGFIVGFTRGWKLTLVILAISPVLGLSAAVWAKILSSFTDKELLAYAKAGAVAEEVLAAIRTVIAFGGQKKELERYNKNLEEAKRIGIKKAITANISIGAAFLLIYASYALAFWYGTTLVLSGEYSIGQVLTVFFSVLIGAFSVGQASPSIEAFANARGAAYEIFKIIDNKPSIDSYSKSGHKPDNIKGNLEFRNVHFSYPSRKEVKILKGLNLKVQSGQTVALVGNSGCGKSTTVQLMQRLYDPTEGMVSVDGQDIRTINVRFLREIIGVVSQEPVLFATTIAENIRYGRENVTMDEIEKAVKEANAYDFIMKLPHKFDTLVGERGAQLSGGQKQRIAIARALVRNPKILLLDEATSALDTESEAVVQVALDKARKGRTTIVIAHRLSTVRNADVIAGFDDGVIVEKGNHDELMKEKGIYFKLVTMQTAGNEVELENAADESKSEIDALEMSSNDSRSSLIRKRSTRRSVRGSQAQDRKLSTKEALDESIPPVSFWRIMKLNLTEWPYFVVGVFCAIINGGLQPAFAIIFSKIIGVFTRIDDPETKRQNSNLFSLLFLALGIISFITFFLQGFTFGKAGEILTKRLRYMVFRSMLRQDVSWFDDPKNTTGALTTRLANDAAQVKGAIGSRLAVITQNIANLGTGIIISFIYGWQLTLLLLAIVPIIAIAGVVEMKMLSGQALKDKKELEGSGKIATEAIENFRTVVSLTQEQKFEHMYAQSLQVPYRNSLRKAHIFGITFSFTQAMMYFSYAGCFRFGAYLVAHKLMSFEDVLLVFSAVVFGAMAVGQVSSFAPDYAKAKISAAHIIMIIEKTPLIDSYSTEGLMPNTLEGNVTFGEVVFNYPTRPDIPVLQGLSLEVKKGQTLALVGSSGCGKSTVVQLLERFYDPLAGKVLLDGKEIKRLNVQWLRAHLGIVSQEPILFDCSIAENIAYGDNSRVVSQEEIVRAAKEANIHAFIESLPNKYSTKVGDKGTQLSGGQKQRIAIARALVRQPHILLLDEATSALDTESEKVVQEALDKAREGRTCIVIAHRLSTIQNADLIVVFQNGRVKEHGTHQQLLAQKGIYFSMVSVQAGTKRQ
T1 sequence (P33527 whole entry): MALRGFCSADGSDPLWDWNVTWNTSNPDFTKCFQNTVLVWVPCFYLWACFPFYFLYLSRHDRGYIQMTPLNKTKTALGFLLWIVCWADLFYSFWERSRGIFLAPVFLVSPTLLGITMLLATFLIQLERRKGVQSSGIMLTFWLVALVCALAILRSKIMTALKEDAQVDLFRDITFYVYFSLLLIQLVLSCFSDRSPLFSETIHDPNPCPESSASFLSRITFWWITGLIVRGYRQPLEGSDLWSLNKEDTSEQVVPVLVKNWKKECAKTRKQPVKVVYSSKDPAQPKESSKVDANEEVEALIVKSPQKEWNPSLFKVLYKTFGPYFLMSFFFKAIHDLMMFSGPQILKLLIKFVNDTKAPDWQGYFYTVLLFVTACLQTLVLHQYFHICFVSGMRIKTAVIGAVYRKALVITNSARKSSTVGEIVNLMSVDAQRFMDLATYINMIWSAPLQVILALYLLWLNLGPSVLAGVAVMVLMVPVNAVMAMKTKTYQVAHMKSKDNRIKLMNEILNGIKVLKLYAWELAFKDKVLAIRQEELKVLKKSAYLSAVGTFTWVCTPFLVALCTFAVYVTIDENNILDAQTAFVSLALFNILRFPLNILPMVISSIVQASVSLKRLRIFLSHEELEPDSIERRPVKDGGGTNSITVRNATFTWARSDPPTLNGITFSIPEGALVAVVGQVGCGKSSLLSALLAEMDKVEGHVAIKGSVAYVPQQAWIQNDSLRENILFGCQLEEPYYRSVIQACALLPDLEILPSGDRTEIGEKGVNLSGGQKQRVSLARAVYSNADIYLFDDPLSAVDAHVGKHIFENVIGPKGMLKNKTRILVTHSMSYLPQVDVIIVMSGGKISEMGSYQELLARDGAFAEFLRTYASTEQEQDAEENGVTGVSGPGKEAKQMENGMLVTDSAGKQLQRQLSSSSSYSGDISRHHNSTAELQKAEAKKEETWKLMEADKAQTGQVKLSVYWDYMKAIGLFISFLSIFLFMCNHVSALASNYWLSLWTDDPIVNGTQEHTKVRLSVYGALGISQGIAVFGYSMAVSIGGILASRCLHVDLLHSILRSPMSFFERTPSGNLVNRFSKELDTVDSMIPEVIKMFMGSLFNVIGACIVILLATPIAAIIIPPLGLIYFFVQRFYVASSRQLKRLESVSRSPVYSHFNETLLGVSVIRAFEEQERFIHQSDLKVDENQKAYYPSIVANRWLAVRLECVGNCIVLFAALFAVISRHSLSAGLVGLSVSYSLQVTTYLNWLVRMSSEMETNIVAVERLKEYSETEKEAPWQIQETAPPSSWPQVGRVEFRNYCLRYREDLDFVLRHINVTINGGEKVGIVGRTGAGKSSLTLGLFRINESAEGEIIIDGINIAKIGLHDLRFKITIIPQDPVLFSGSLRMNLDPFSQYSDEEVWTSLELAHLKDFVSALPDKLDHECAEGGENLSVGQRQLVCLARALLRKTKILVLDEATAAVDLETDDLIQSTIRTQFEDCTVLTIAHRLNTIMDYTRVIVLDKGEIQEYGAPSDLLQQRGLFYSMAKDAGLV
Sequence of ABCB1 (P-gp) (Homo sapiens, UniProt P08183) (P08183 whole entry): as the sequence (P08183 whole entry) above

With `CC1CCc2c(sc3nc(-c4cccnc4)nc(N4CCN(C(C(N)=O)c5ccccc5)CC4)c23)C1` (stereo not given) the RatioGI50 [1] was 3, the RatioGI50 [2] was 0.9 and the IC50 [3] was 1730 nM. The RatioGI50 [4] was 0.5, the RatioGI50 [5] was 6.3 and the RatioGI50 [6] was 17. For the same molecule, the IC50 [7] was 2380 nM, the RatioGI50 [8] was 179 and the GI50 at 72 h [9] was 47000 nM. The RatioGI50 [10] was 4.7, the “inhibition (INH)” value [11] was “Active” and the inhibition at 1 min, 10 µM (ABCB1 (P-gp) [12]) was no less than 20%. The “inhibition (INH)” value [13] was “Active”, the selectivity ratio (ABCB1 (P-gp) [14]) was 14.9 and the RatioGI50 [15] was 32.

— ChEMBL document CHEMBL4350954, “Identification of Thienopyrimidine Scaffold as an Inhibitor of the ABC Transport Protein ABCC1 (MRP1) and Related Transporters Using a Combined Virtual Screening Approach” (J Med Chem, 2019)
